Results on eight compounds are retold here after ChEMBL document CHEMBL3797186, “Single Residue Substitutions That Confer Voltage-Gated Sodium Ion Channel Subtype Selectivity in the NaV1.7 Inhibitory Peptide GpTx-1” (J Med Chem, 2016).

For assay [1], the target named is Sodium channel protein type 5 subunit alpha (Homo sapiens, UniProt Q14524). Nature of the assay: Inhibition of human Nav1.5 expressed in HEK293 cells assessed as inward peak current by ion-works quattro patch clamp electrophysiology method. The assay is classed as cell-based. The procedure, abridged:
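Stable HEK293 line expressing human NaV1.5, recorded by population patch clamp on the IonWorks Quattro.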
On the technique in general: Patch clamp records ionic current or voltage across a cell membrane.

The target of assay [2] is Sodium channel protein type 9 subunit alpha (Homo sapiens, UniProt Q15858). Nature of the assay: Inhibition of human Nav1.7 expressed in HEK293 cells assessed as inward peak current by ion-works quattro patch clamp electrophysiology method. The assay is classed as cell-based.

Positions of bridges follow the written chain, without caps; N, C: chain ends. Residues, ends and D or L forms follow the SMILES beside them.

Sequence of Sodium channel protein type 9 subunit alpha (Q15858 whole entry): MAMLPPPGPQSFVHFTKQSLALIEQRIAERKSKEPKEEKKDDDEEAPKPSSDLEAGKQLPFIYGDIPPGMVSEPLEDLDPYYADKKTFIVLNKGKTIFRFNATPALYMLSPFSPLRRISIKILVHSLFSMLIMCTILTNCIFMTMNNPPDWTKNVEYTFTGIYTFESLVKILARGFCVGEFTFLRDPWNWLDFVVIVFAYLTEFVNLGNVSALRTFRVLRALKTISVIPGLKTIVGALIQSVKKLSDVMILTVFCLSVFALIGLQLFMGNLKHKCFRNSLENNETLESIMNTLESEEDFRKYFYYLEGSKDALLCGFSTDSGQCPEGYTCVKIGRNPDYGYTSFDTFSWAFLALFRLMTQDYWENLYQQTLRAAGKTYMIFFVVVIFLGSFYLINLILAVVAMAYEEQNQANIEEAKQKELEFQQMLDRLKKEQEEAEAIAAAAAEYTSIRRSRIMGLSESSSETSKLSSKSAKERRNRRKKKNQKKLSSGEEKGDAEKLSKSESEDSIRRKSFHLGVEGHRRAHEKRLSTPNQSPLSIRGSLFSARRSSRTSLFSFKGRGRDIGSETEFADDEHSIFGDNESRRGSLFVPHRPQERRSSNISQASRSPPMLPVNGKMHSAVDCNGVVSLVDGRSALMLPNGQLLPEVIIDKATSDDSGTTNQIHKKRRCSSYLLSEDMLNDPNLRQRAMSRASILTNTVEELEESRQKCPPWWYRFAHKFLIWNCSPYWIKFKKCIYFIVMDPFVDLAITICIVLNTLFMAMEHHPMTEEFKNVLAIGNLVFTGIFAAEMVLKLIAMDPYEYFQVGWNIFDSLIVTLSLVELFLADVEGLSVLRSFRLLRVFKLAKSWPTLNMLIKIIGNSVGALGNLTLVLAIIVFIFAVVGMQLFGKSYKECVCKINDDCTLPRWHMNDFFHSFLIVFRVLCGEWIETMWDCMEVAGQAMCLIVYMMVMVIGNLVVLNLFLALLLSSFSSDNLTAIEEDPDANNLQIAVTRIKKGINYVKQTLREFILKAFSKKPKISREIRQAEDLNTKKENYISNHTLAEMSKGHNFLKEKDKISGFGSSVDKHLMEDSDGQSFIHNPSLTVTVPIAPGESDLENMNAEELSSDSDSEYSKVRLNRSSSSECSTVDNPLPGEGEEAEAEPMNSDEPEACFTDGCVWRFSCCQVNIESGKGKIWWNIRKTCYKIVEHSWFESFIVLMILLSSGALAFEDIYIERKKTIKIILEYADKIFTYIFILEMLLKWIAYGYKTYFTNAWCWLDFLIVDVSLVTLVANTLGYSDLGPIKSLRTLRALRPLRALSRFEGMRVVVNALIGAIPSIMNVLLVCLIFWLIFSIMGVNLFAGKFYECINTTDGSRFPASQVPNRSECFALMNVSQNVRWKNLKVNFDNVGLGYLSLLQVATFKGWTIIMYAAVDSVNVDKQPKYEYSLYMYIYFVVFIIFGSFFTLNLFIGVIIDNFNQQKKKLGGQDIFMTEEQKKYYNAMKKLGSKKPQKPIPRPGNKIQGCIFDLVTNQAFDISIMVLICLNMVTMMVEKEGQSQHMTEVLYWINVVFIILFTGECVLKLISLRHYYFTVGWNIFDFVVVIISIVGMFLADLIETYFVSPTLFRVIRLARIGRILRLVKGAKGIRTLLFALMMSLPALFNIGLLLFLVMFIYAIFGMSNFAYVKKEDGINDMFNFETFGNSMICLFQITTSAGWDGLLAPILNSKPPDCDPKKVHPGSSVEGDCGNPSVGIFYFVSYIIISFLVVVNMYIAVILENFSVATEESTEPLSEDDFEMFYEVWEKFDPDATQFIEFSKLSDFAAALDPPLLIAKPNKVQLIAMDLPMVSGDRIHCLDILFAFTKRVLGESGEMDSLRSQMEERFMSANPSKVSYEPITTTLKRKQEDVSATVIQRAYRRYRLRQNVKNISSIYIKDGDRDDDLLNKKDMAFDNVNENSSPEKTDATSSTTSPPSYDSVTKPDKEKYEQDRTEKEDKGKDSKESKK
Sequence of Sodium channel protein type 5 subunit alpha (Q14524 whole entry): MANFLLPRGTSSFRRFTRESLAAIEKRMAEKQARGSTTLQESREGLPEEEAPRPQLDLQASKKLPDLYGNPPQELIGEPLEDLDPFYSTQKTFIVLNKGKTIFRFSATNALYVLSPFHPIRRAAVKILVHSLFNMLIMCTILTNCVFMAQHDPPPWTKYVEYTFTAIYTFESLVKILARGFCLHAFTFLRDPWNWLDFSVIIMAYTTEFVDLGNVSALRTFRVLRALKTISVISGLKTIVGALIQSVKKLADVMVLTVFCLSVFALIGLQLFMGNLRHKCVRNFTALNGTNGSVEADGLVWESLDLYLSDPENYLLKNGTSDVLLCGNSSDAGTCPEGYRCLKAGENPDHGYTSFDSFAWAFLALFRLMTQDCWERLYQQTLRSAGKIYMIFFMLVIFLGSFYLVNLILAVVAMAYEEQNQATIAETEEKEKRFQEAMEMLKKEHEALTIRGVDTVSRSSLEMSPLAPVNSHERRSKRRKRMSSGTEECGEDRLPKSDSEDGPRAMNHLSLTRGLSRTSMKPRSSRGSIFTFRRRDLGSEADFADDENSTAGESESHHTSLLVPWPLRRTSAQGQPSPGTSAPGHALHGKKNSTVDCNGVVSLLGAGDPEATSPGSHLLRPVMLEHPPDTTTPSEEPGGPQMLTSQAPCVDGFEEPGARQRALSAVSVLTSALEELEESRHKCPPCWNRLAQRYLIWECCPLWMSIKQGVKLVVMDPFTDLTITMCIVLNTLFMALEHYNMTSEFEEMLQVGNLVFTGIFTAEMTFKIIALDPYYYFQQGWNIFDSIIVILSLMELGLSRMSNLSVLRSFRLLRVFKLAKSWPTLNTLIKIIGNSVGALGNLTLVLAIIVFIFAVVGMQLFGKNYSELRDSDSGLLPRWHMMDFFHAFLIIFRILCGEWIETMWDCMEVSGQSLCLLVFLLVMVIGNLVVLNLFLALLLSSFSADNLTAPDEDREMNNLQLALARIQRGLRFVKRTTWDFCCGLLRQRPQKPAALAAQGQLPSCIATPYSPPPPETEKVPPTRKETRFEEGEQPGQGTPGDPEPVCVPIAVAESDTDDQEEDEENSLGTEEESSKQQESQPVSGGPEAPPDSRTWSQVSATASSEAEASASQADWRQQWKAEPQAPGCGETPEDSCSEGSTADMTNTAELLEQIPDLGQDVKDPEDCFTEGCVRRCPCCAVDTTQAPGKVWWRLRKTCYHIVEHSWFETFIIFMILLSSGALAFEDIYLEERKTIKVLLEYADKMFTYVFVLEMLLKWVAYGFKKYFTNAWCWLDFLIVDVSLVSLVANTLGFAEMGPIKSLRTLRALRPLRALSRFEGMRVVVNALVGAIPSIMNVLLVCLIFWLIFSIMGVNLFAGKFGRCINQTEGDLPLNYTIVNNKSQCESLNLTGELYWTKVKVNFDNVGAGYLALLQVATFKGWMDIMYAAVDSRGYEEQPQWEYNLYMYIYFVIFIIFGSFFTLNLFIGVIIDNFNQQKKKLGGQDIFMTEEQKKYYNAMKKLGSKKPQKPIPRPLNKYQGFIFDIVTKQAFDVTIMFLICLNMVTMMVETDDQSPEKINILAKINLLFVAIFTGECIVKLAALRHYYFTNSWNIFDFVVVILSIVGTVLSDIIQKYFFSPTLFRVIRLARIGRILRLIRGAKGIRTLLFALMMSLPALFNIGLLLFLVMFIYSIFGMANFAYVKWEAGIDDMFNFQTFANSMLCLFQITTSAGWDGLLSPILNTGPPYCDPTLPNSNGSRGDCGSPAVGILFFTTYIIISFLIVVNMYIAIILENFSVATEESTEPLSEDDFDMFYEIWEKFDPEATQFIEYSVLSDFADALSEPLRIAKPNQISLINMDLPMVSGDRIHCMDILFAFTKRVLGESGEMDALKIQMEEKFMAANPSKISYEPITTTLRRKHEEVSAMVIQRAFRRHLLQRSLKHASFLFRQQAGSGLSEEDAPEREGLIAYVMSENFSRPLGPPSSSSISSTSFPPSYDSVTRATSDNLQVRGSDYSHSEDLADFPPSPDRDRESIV

As for `CC[C@H](C)[C@@H]1NC(=O)[C@@H]2CSSC[C@@H]3NC(=O)[C@H](C(C)C)NC(=O)[C@H](CC(C)C)NC(=O)[C@H](CC(N)=O)NC(=O)[C@@H]4CCCN4C(=O)[C@H](CCCNC(=N)N)NC(=O)[C@H](CSSC[C@H](NC(=O)[C@@H](N)CC(=O)O)C(=O)N[C@@H](CC(C)C)C(=O)NCC(=O)N[C@@H](Cc4ccccc4)C(=O)N[C@@H](Cc4cc5ccccc5[nH]4)C(=O)N[C@@H](CCCNC(=N)N)C(=O)N[C@@H](CCCCN)C(=O)N2)NC(=O)[C@H](CSSC[C@@H](C(=O)N[C@@H](CCCCN)C(=O)N[C@@H](Cc2ccc(O)cc2)C(=O)N[C@H](C(=O)N[C@@H](Cc2ccccc2)C(N)=O)C(C)C)NC(=O)[C@H](Cc2c[nH]c4ccccc24)NC(=O)[C@H](CCCCN)NC(=O)[C@H](Cc2cnc[nH]2)NC(=O)[C@H]([C@@H](C)O)NC(=O)[C@H](CCCNC(=N)N)NC(=O)[C@H](CO)NC3=O)NC(=O)[C@H](CCCCN)NC(=O)[C@H](CC(=O)O)NC(=O)[C@H](CC(N)=O)NC(=O)[C@H](CC(=O)O)NC(=O)[C@@H]2CCCN2C1=O`, the IC50 (as a rule, the concentration that inhibits the measured activity by half) was found to be 3400 nM in assay [1] and 30 nM in assay [2].

`CC[C@H](C)[C@@H]1NC(=O)[C@@H]2CSSC[C@@H]3NC(=O)[C@H](C(C)C)NC(=O)[C@H](CC(C)C)NC(=O)[C@H](CC(N)=O)NC(=O)[C@@H]4CCCN4C(=O)[C@H](CCCNC(=N)N)NC(=O)[C@H](CSSC[C@H](NC(=O)[C@H](CC(=O)O)NC(=O)[C@@H](N)Cc4c[nH]c5ccccc45)C(=O)N[C@@H](CC(C)C)C(=O)NCC(=O)N[C@@H](Cc4ccccc4)C(=O)N[C@@H](CCSC)C(=O)N[C@@H](CCCNC(=N)N)C(=O)N[C@@H](CCCCN)C(=O)N2)NC(=O)[C@H](CSSC[C@@H](C(=O)N[C@@H](CCCCN)C(=O)N[C@@H](Cc2ccc(O)cc2)C(=O)N[C@H](C(=O)N[C@@H](Cc2ccccc2)C(N)=O)C(C)C)NC(=O)[C@H](Cc2c[nH]c4ccccc24)NC(=O)[C@H](CCCCN)NC(=O)[C@H](Cc2cnc[nH]2)NC(=O)[C@H]([C@@H](C)O)NC(=O)[C@H](CCCNC(=N)N)NC(=O)[C@H](CO)NC3=O)NC(=O)[C@H](CCCCN)NC(=O)[C@H](CC(=O)O)NC(=O)[C@H](CC(N)=O)NC(=O)[C@H](CC(=O)O)NC(=O)[C@@H]2CCCN2C1=O`: the values for the IC50 in assay [1] and in assay [2] were above 5000 nM and 200 nM, respectively.

Consider `CC[C@H](C)[C@@H]1NC(=O)[C@@H]2CSSC[C@@H]3NC(=O)[C@H](C(C)C)NC(=O)[C@H](CC(C)C)NC(=O)[C@H](CC(N)=O)NC(=O)[C@@H]4CCCN4C(=O)[C@H](CCCNC(=N)N)NC(=O)[C@H](CSSC[C@H](NC(=O)[C@H](CC(=O)O)NC(=O)[C@@H](N)CCCCN)C(=O)N[C@@H](CC(C)C)C(=O)NCC(=O)N[C@@H](Cc4ccccc4)C(=O)N[C@@H](CCSC)C(=O)N[C@@H](CCCNC(=N)N)C(=O)N[C@@H](CCCCN)C(=O)N2)NC(=O)[C@H](CSSC[C@@H](C(=O)N[C@@H](CCCCN)C(=O)N[C@@H](Cc2ccc(O)cc2)C(=O)N[C@H](C(=O)N[C@@H](Cc2ccccc2)C(N)=O)C(C)C)NC(=O)[C@H](Cc2c[nH]c4ccccc24)NC(=O)[C@H](CCCCN)NC(=O)[C@H](Cc2cnc[nH]2)NC(=O)[C@H]([C@@H](C)O)NC(=O)[C@H](CCCNC(=N)N)NC(=O)[C@H](CO)NC3=O)NC(=O)[C@H](CCCCN)NC(=O)[C@H](CC(=O)O)NC(=O)[C@H](CC(N)=O)NC(=O)[C@H](CC(=O)O)NC(=O)[C@@H]2CCCN2C1=O`, for which the IC50 was above 5000 nM in assay [1] and 120 nM in assay [2].

For the compound `CSCC[C@@H]1NC(=O)[C@H](Cc2ccccc2)NC(=O)CNC(=O)[C@H](CC(C)C)NC(=O)[C@@H](NC(=O)[C@@H](N)CC(=O)O)CSSC[C@@H]2NC(=O)[C@@H]3CSSC[C@@H](C(=O)N[C@@H](CCCCN)C(=O)N[C@@H](Cc4ccc(O)cc4)C(=O)N[C@H](C(=O)N[C@@H](Cc4ccccc4)C(N)=O)C(C)C)NC(=O)[C@H](Cc4c[nH]c5ccccc45)NC(=O)[C@H](CCCCN)NC(=O)[C@H](Cc4cnc[nH]4)NC(=O)[C@H]([C@@H](C)O)NC(=O)[C@H](CCCNC(=N)N)NC(=O)[C@H](CO)NC(=O)[C@H](CSSC[C@H](NC(=O)[C@H](CCCCN)NC(=O)[C@H](CCCNC(=N)N)NC1=O)C(=O)N[C@@H](Cc1cc4ccccc4[nH]1)C(=O)N1CCC[C@H]1C(=O)N[C@@H](CC(=O)O)C(=O)N[C@@H](CC(N)=O)C(=O)N[C@@H](CC(=O)O)C(=O)N[C@@H](CCCCN)C(=O)N3)NC(=O)[C@H](C(C)C)NC(=O)[C@H](CC(C)C)NC(=O)[C@H](CC(N)=O)NC(=O)[C@@H]1CCCN1C(=O)[C@H](CCCNC(=N)N)NC2=O`, the IC50 in assay [1] is above 5000 nM; in assay [2] it was 130 nM.

For the compound `CC[C@H](C)[C@@H]1NC(=O)[C@@H]2CSSC[C@@H]3NC(=O)[C@H](C(C)C)NC(=O)[C@H](CC(C)C)NC(=O)[C@H](CC(N)=O)NC(=O)[C@@H]4CCCN4C(=O)[C@H](CCCNC(=N)N)NC(=O)[C@H](CSSC[C@H](NC(=O)[C@@H](N)CC(=O)O)C(=O)N[C@@H](CCCCN)C(=O)NCC(=O)N[C@@H](Cc4ccccc4)C(=O)N[C@@H](CCSC)C(=O)N[C@@H](CCCNC(=N)N)C(=O)N[C@@H](CCCCN)C(=O)N2)NC(=O)[C@H](CSSC[C@@H](C(=O)N[C@@H](CCCCN)C(=O)N[C@@H](Cc2ccc(O)cc2)C(=O)N[C@H](C(=O)N[C@@H](Cc2ccccc2)C(N)=O)C(C)C)NC(=O)[C@H](Cc2c[nH]c4ccccc24)NC(=O)[C@H](CCCCN)NC(=O)[C@H](Cc2cnc[nH]2)NC(=O)[C@H]([C@@H](C)O)NC(=O)[C@H](CCCNC(=N)N)NC(=O)[C@H](CO)NC3=O)NC(=O)[C@H](CCCCN)NC(=O)[C@H](CC(=O)O)NC(=O)[C@H](CC(N)=O)NC(=O)[C@H](CC(=O)O)NC(=O)[C@@H]2CCCN2C1=O` (H-DCKGFMRKCIPDNDKCCRPNLVCSRTHKWCKYVF-NH2; disulfide 2-17, 9-23, 16-30), the values for the IC50 in assay [1] and in assay [2] were above 5000 nM and 120 nM, respectively.

As to `CC[C@H](C)[C@@H]1NC(=O)[C@@H]2CSSC[C@@H]3NC(=O)[C@H](C(C)C)NC(=O)[C@H](CC(C)C)NC(=O)[C@H](CC(N)=O)NC(=O)[C@@H]4CCCN4C(=O)[C@H](CCCNC(=N)N)NC(=O)[C@H](CSSC[C@H](NC(=O)[C@@H](N)CC(=O)O)C(=O)N[C@@H](CC(C)C)C(=O)NCC(=O)N[C@@H](CCC(=O)O)C(=O)N[C@@H](CCSC)C(=O)N[C@@H](CCCNC(=N)N)C(=O)N[C@@H](CCCCN)C(=O)N2)NC(=O)[C@H](CSSC[C@@H](C(=O)N[C@@H](CCCCN)C(=O)N[C@@H](Cc2ccc(O)cc2)C(=O)N[C@H](C(=O)N[C@@H](Cc2ccccc2)C(N)=O)C(C)C)NC(=O)[C@H](Cc2c[nH]c4ccccc24)NC(=O)[C@H](CCCCN)NC(=O)[C@H](Cc2cnc[nH]2)NC(=O)[C@H]([C@@H](C)O)NC(=O)[C@H](CCCNC(=N)N)NC(=O)[C@H](CO)NC3=O)NC(=O)[C@H](CCCCN)NC(=O)[C@H](CC(=O)O)NC(=O)[C@H](CC(N)=O)NC(=O)[C@H](CC(=O)O)NC(=O)[C@@H]2CCCN2C1=O` (H-DCLGEMRKCIPDNDKCCRPNLVCSRTHKWCKYVF-NH2; disulfide 2-17, 9-23, 16-30), the half-inhibitory concentration (IC50) in assay [1] and in assay [2] was above 5000 nM throughout.

Regarding `CC[C@H](C)[C@@H]1NC(=O)[C@@H]2CSSC[C@@H]3NC(=O)[C@H](C(C)C)NC(=O)[C@H](CC(C)C)NC(=O)[C@H](CC(N)=O)NC(=O)[C@@H]4CCCN4C(=O)[C@H](CCCNC(=N)N)NC(=O)[C@H](CSSC[C@H](NC(=O)[C@@H](N)CC(=O)O)C(=O)N[C@@H](CC(C)C)C(=O)NCC(=O)N[C@@H](Cc4ccccc4)C(=O)N[C@@H](CCCCN)C(=O)N[C@@H](CCCNC(=N)N)C(=O)N[C@@H](CCCCN)C(=O)N2)NC(=O)[C@H](CSSC[C@@H](C(=O)N[C@@H](CCCCN)C(=O)N[C@@H](Cc2ccc(O)cc2)C(=O)N[C@H](C(=O)N[C@@H](Cc2ccccc2)C(N)=O)C(C)C)NC(=O)[C@H](Cc2c[nH]c4ccccc24)NC(=O)[C@H](CCCCN)NC(=O)[C@H](Cc2cnc[nH]2)NC(=O)[C@H]([C@@H](C)O)NC(=O)[C@H](CCCNC(=N)N)NC(=O)[C@H](CO)NC3=O)NC(=O)[C@H](CCCCN)NC(=O)[C@H](CC(=O)O)NC(=O)[C@H](CC(N)=O)NC(=O)[C@H](CC(=O)O)NC(=O)[C@@H]2CCCN2C1=O` (H-DCLGFKRKCIPDNDKCCRPNLVCSRTHKWCKYVF-NH2; disulfide 2-17, 9-23, 16-30), the IC50 in assay [1] and in assay [2] was above 5000 nM throughout.

On to `CC[C@H](C)[C@@H]1NC(=O)[C@@H]2CSSC[C@@H]3NC(=O)[C@H](C(C)C)NC(=O)[C@H](CC(C)C)NC(=O)[C@H](CC(N)=O)NC(=O)[C@@H]4CCCN4C(=O)[C@H](CCCNC(=N)N)NC(=O)[C@H](CSSC[C@H](NC(=O)[C@@H](N)CC(=O)O)C(=O)N[C@@H](CC(C)C)C(=O)NCC(=O)N[C@@H](Cc4ccccc4)C(=O)N[C@@H](CCSC)C(=O)N[C@@H](CCC(=O)O)C(=O)N[C@@H](CCCCN)C(=O)N2)NC(=O)[C@H](CSSC[C@@H](C(=O)N[C@@H](CCCCN)C(=O)N[C@@H](Cc2ccc(O)cc2)C(=O)N[C@H](C(=O)N[C@@H](Cc2ccccc2)C(N)=O)C(C)C)NC(=O)[C@H](Cc2c[nH]c4ccccc24)NC(=O)[C@H](CCCCN)NC(=O)[C@H](Cc2cnc[nH]2)NC(=O)[C@H]([C@@H](C)O)NC(=O)[C@H](CCCNC(=N)N)NC(=O)[C@H](CO)NC3=O)NC(=O)[C@H](CCCCN)NC(=O)[C@H](CC(=O)O)NC(=O)[C@H](CC(N)=O)NC(=O)[C@H](CC(=O)O)NC(=O)[C@@H]2CCCN2C1=O` (H-DCLGFMEKCIPDNDKCCRPNLVCSRTHKWCKYVF-NH2; disulfide 2-17, 9-23, 16-30), for which the IC50 in assay [1] was above 5000 nM; in assay [2], 860 nM.
